Only some compounds are listed: those with a hit (about 1.8% of all), similar ones and a draw of the others.
M5 ag = agonists of human muscarinic M5 receptor (CHRM5). CHO-K1 hM5 cells, Fluo-8 calcium fluorescence; 0% DMSO wells, 100% maximal acetylcholine response. activation, % at 3 µM. 0.19% of 360,000 active. AID 624037;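 active = activation above the run's mean over test compounds plus 3 SD, cut at about 23% in these data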;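 also: signal is peak over basal fluorescence ratio across the kinetic read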
CHRM5 PAM = potentiates acetylcholine response at human M5 receptor; P08912; CHO-K1 hM5, Fluo-8 calcium, ACh EC20 PAM; 0% = ACh EC20, 100% = ACh EC100; activation, % at 3 µM; 0.3% of 360,000 active; AID 624038;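 active = activation above the run cutoff, the mean activation of all test compounds plus 3 SD, cut at about 18% in these data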
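Probe or stimulus: acetylcholine, EC20 level; Assay system: human M5 receptor in CHO-K1 cells; Schedule: compound preincubation 140 s before EC20 acetylcholine addition; Technique: intracellular calcium via Fluo-8 fluorescence; Dosing: single-point, 3 µM nominal; Read-out basis: percent activation from peak-over-basal fluorescence ratio, scaled EC20-to-EC100 acetylcholine; Repeats: one well per compound, no replicates.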
M4 antag = antagonists of human muscarinic M4 receptor (CHRM4) | P08173 | CHO-hM4 cells, ACh EC80, Fluo-8 calcium fluorescence | inhibition, % at 3 µM | 0.73% of 360,000 active;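 active = inhibition above its plate's cutoff, the mean inhibition of sample wells plus 3 SD, cut at about 27% in these data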
Target sequence (P08173 whole entry, looked up): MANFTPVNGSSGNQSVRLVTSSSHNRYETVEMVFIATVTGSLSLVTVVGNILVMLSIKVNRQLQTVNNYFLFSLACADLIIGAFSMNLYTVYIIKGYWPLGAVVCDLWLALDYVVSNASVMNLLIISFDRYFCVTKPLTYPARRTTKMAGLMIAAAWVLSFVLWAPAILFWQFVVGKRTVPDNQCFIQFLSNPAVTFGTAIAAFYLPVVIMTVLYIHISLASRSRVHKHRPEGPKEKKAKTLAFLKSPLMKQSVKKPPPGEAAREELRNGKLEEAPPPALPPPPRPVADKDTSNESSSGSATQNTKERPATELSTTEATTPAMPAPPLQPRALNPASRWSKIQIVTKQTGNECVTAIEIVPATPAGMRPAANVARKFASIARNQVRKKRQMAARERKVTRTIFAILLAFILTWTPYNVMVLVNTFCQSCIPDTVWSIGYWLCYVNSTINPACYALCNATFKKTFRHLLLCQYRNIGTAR
CHRM4 PAM = potentiates acetylcholine response at human M4 receptor; activation, % at 3 µM; 0.4% of 360,000 active; CHO-K1 hM4/Gqi5, Fluo-8 calcium fluorescence, ACh EC20; 0% = ACh EC20, 100% = maximal ACh; P08173;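 active = activation above its plate's cutoff, the mean activation of sample wells plus 3 SD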
CHRM5 antagonist = CHRM5 antagonism in calcium assay; P08912; CHO-hM5 cells, Fluo-8 calcium fluorescence, ACh EC80; inhibition, % at 3 µM; 0.59% of 360,000 active; AID 624040;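 active = inhibition above a per-plate cutoff, the mean of that plate's test compounds plus 3 SD, cut at about 27% in these data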
CHRM4 agonist = agonists of human muscarinic M4 receptor (CHRM4). 0.14% of 360,000 active. CHO-K1 hM4/Gqi5, Fluo-8 calcium fluorescence; vehicle 0%, full acetylcholine response 100%. activation, % at 3 µM. AID 624127;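 active = activation above the run mean over all test wells plus 3 SD, cut at about 32% in these data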;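 also: peak over basal fluorescence ratio per well then scaled between controls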
Of the large screens only hits and unclear results are named; the others gave an inactive call; ! = not confirmed by another sample.

c1ccc(CNc2nc(NCCc3ccncc3)c3sccc3n2)cc1	M5 ag 95.8, M4 antag 100.2, CHRM5 antagonist 98.5, CHRM4 agonist 154.7
O=C(COc1ccc(C(=O)c2ccccc2)cc1)Nc1cccnc1	CHRM5 antagonist 31.0
Cc1n[nH]c(C)c1Cc1c(F)cccc1Cl	CHRM5 PAM 27.8
CS(=O)(=O)N1CCCC(C(=O)Nc2cccc(F)c2)C1 (configuration not stated)	CHRM5 PAM 18
COc1ccccc1NC(=O)C(C)N1C(=O)c2ccccc2C1=O (configuration not stated)	none
CN1OC[C@@H]2CN(C(=S)NCCc3ccccc3)[C@H](c3ccc(-n4ccnc4)cc3)C[C@@H]21	none
CN(C)c1ncnc2c1ncn2[C@H]1CN(Cc2ccc(Cl)cc2)C[C@@H](CO)O1	none
COc1cccc(C(C)(O)c2nc(-c3cnn(C)c3)cs2)c1 (configuration not stated)	none
CNc1ccc2ncc(-c3cccc(C(=O)N(C)C)c3)n2n1	none
COc1ccc(Oc2ncnc3sccc23)cc1	CHRM5 PAM 18
O=C1/C(=C\c2ccc(C(F)(F)F)cc2)CSc2sccc21	none
CCCCn1c(N)c(N(CC(C)C)C(=O)c2cccc(S(=O)(=O)N3CCCCC3)c2)c(=O)[nH]c1=O	CHRM4 PAM 21.6
Cc1ccc(C(c2sc3nc(C)nn3c2O)N2CCN(CCO)CC2)cc1 (configuration not stated)	none
CC(C)C(N)c1csc(Nc2ccc(S(C)(=O)=O)cc2)n1 (configuration not stated)	none
O=C1/C(=C/c2ccc(F)c(F)c2)CSc2sccc21	CHRM4 PAM 37.2
COc1ccc(-n2c(C)nc3c(cnn3-c3ccc(C)c(C)c3)c2=O)cc1	M4 antag 31
COc1ccccc1C(CC(=O)c1ccccc1)C(=O)c1ccccc1 (configuration not stated)	M4 antag 27
CC(=O)N1CCN(c2ccc(NC(=O)c3ccc(C)c([N+](=O)[O-])c3)cc2)CC1	CHRM5 PAM 18.3
COCCNC(=O)C1(C)CCCN(C(=O)c2cccc(Cl)c2)C1 (configuration not stated)	none
COc1ccc(S(=O)(=O)N(C)C[C@@H]2OCCCC[C@H](C)Oc3ccc(NC(=O)Nc4ccc(C(F)(F)F)cc4)cc3C(=O)N([C@H](C)CO)C[C@H]2C)cc1	none
C=CCn1nc(C(=O)Nc2ccc(OC)cc2)cc1-c1sc(NC(=O)c2ccccc2)nc1C	none
CCOC(=O)C1(CCOc2ccccc2)CCN(Cc2ccc(OC)c(O)c2)CC1	none
Cn1c(=O)c(C(=O)COc2ccc(C#N)cc2)c(N)n(Cc2ccccc2)c1=O	M5 ag 38.0
Cc1cccc2cc(CN(CC3CCCO3)C(=O)NC3CCCCC3)c(=O)[nH]c12 (configuration not stated)	none
CN1C(=O)c2cccc(NC(=O)C3CCCCC3)c2C1=O	CHRM4 PAM 18.9
Cc1ccc(/C=N/NC(=O)c2nnn(-c3nonc3N)c2-c2cccs2)cc1	M5 ag 30.1
CCOC(=O)c1ccc(NC(=O)C2CCCN(S(=O)(=O)c3ccc(F)cc3)C2)cc1 (configuration not stated)	M4 antag 37, CHRM5 antagonist 32
C=Cc1ccc(Cn2c(C)c(C(=O)NCc3ccc(C#N)cc3)sc2=O)cc1	none
CC(=O)Nc1cccc(-c2csc(C(O)c3ccc(F)cc3)n2)c1 (configuration not stated)	none
CN1C(=O)N(c2ccc(Cl)cc2)C(C)(O)CC1(C)C (configuration not stated)	CHRM5 PAM 25
CC1(C(=O)Nc2cccc(Oc3ccccc3)c2)Cc2c(-c3ccc4c(c3)OCO4)ccnc2O1 (configuration not stated)	none
COc1cccc(CN(C)C(=O)c2ccc(S(=O)(=O)Nc3cccc(C)c3C)cc2)c1OC	none
CCOC(=O)c1sc(NC(=O)Nc2ccc(Cl)cc2)cc1C	M4 antag 33.1, CHRM5 antagonist 38.0
COCCn1c(SCC(=O)Nc2cc(C)on2)nc2c(c1=O)SC(C)C2 (configuration not stated)	none
CCSc1nc(-c2ccco2)ccc1C#N	CHRM5 PAM 46.0
CCOC(=O)C1=CCN(S(=O)(=O)c2ccc(F)cc2)C1c1cccc(F)c1 (configuration not stated)	none
CC(=O)N1CCN(C(=O)c2ccc(OC3CCN(CCc4ccccc4)CC3)cc2)CC1	none
O=C(Nc1nnc([C@@H]2C[C@H](O)[C@@H](CO)O2)s1)c1cccc(C(F)(F)F)c1	none
CCNc1nc(NCC)n2c(SCC(=O)Nc3cccc(Cl)c3)nnc2n1	CHRM5 PAM 22.3
NC(=O)CC[C@H](NC(=O)c1ccc(F)cc1)C(=O)OCC(=O)Nc1ccc(N2CCOCC2)cc1	CHRM4 PAM 24.2
COCCCNC(=O)c1ccc2nc(Cc3ccc(OC)cc3)oc2c1	M4 antag 36.6
COc1ccc(-c2nc3ccc(N4CCCC4)cc3c(=O)[nH]2)cc1OC	CHRM5 PAM 18.7
Cc1ccc(N2CCN(C(=O)C(=O)c3cccc(Br)c3)CC2)cc1	none
O=C(Nc1ccccc1Cl)N1CCCN(c2nc(-c3ccccc3)ns2)CC1	none
Cc1ccc(S(=O)(=O)c2nnn3c2nc(NC2CCN(Cc4ccccc4)CC2)c2ccccc23)cc1C	M4 antag 43
CCN(CC)CCNC1=NCCn2c1cc1cc(OC)ccc12	CHRM5 PAM 20.2
CC1NC(=O)c2cc3ccccc3cc2-n2c1nc1ccccc1c2=O (configuration not stated)	none
CC(=O)SC1CC(=O)N(c2c(C)cccc2C)C1=O (configuration not stated)	CHRM5 PAM 20.8
Cc1nnsc1C(=O)NC1CCCc2c1cnn2-c1ccc(C(C)(C)C)cc1 (configuration not stated)	CHRM5 antagonist 27.5
CN1CCC(n2[nH]c(-c3ccccc3)c(Cc3ccccc3)c2=O)CC1	M4 antag 98.4, CHRM5 antagonist 97.9
Cn1nc(Cc2cccc3ccccc23)c(C#N)c1N	none
CCc1ccc(NC2=NCC(=O)N2Cc2ccc3c(c2)OCO3)cc1	CHRM4 PAM 20.8
CCN1CCN(Cc2ccc(C(=O)Nc3ccc(C)c(NCc4cnc(NC(=O)OC)cn4)c3)cc2C(F)(F)F)CC1	M4 antag 33!
O=C(Nc1ccc(-c2nc3ccccc3s2)c(O)c1)C1=COCCO1	none
O=C(Nc1ccccc1)C1Cc2c(-c3ccco3)ccnc2O1 (configuration not stated)	none
O=C(Nc1nnc(-c2ccco2)o1)C1CC1	CHRM5 PAM 23
O=C(NCc1cccs1)c1ccc(N2CCCC2=O)cc1	CHRM5 PAM 21.6

Bioassay records as filed in PubChem BioAssay.
